Sampled rows, rich in hits. Any-hit rate of the full collection: about 3.5%.
MrgX1 antagonist = blocks BAM8-22 activation of human MrgX1 receptor | Q96LB2 | MRGX1-HEK293 calcium flux, Fluo-4, BAM8-22 antagonism; stronger effect = lower value | AID 588676 | 1.3% of 310,000 active | B-score at 10 µM;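 active = calcium-response B-score plate-corrected more than 3 library SD below zero, starting fluorescence within 5 deviations, no agonist response on first addition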;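 also: peak minus trough fluorescence over baseline after final BAM8-22 challenge near maximal dose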
Target sequence (Q96LB2 whole entry, looked up): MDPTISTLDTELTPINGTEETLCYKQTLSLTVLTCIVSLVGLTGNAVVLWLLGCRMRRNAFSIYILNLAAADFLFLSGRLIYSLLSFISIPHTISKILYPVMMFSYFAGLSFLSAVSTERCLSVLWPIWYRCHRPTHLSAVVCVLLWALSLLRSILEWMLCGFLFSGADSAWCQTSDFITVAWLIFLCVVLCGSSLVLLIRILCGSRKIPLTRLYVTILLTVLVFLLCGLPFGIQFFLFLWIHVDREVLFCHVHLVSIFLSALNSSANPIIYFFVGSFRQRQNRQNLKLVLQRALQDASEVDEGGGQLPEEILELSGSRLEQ
RGS4 pot = RGS4 potentiation or activation | HEK293 M3R/inducible RGS4, carbachol calcium flux Fluo4; stronger effect = lower value | B-score at 10 µM | 0.92% of 310,000 active;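 active = B-score of the integrated calcium signal more than 4 SD below the library mean, with starting fluorescence not abnormally high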;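 also: negative B-score means reduced calcium response which marks RGS4 activation or potentiation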
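Reagent: ECmax carbachol challenge; Test system: M3R-expressing HEK293 line, RGS4 induced by doxycycline; Schedule: overnight RGS4 induction, 30 min dye load 37 °C, 20 min compound RT; Detection: calcium dye Fluo4 fluorescence; Read-out: Agonist-evoked peak-minus-minimum fluorescence over baseline, integrated ratio, B score.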
RGS4 block = inhibitors of human RGS4. P49798. HEK293 M3R/RGS4 inducible, Fluo-4 calcium flux; stronger effect = higher value; triggered by carbachol at its EC20. B-score at 10 µM. 0.45% of 310,000 active;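 active = B-score, a plate-corrected calcium signal, over three deviations above library mean, with baseline fluorescence within five deviations of library mean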;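 also: RGS4 expression induced by doxycycline in cells with stable M3 receptor; B-score is computed from the integrated fluorescence ratio over baseline after carbachol; higher B-score means a larger calcium signal and so more RGS4 inhibition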
Target sequence (P49798 whole entry, looked up): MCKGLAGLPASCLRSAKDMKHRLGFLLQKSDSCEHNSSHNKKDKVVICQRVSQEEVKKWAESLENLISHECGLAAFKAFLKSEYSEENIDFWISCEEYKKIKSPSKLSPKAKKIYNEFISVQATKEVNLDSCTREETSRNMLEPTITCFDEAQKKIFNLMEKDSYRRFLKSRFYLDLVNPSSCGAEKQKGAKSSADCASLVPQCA
MrgX1 allo act = human MrgX1 positive allosteric modulation, primary screen. Q96LB2. MrgX1-HEK293, Fluo-4 calcium flux, FDSS; stronger effect = higher value. B-score at 10 µM. 0.63% of 310,000 active. AID 588675;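 active = plate-corrected calcium response at least 3 library SD above typical, normal starting fluorescence, not activating the receptor alone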;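 also: compound read alongside a low EC10 to EC30 dose of BAM8-22 agonist; peak minus trough fluorescence over baseline measured at the second addition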
MrgX1 ag = activates human MrgX1 receptor signaling; 0.44% of 310,000 active; Q96LB2; MrgX1-HEK293 cells, Fluo-4 calcium fluorescence, agonist mode; stronger effect = higher value; B-score at 10 µM;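 active = calcium response B-score plate-corrected fluorescence ratio at least 3 library SD, with starting fluorescence B-score inside 5 SD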
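Test system: HEK293 cells stably expressing human MrgX1 receptor; Input: fifteen thousand cells per well; Dosing: compound delivered in addition one of three; Schedule: overnight seeding, then 1 h dark dye loading; Technique: Fluo-4 NW calcium fluorescence; Measure: B-scored fluorescence response ratio; Controls: positive and negative controls per plate.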
MrgX1 ag confirm = human MrgX1 agonism, re-confirmation screen. shares compounds with MrgX1 ag. MrgX1-HEK293, Fluo-4 calcium fluorescence, FDSS. activation, % at 10 µM. 78% of 600 active. AID 602412;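 active = calcium signal rise, corrected for plate position, at least 3 library SD high, with starting brightness within 5 such deviations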
HEK293 Ca flux = activity in parental HEK293 cells lacking MrgX1. fluorescence ratio F(max-min)/F0 at 10 µM. Fluo-4 calcium fluorescence, FDSS. 2% of 4,000 active. AID 624111. shares compounds with MrgX1 antagonist;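 active = duplicate-averaged calcium fluorescence ratio at least three times the standard deviation of buffer wells, a nonspecific response in parental cells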
HEK293 Ca counter = counter-screen for MrgX1 allosteric activators: effect in parental HEK293 cells. 0.4% of 4,000 active. shares compounds with MrgX1 antagonist. fluorescence ratio F(max-min)/F0 at 10 µM. parental HEK293 calcium flux, Fluo-4 fluorescence ratio; stronger effect = higher value. AID 624114;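 active = calcium fluorescence ratio, averaged over duplicates, at least 3 SD of the buffer-well ratio, meaning a nonspecific response in receptor-free cells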;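 also: untransfected parental HEK293 lacking MrgX1 used as counterscreen for MrgX1 allosteric activators; fluorescence change taken during the second addition on a kinetic imager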
HEK293 Ca cntr2 = activity in parental HEK293 cells lacking MrgX1 receptor; 8.7% of 4,000 active; Fluo-4 calcium fluorescence (FDSS); stronger effect = higher value; shares compounds with MrgX1 antagonist; fluorescence ratio F(max-min)/F0 at 10 µM;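 active = calcium fluorescence ratio at least three times the spread of buffer wells, meaning a non-specific response in parental cells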
The depositor's hits bear a star; i = inactive; / = no result shown.

SMILES | MrgX1 antagonist | RGS4 pot | RGS4 block | MrgX1 allo act | MrgX1 ag | MrgX1 ag confirm | HEK293 Ca flux | HEK293 Ca counter | HEK293 Ca cntr2
O=C(Nc1nnc(-c2cccs2)o1)c1cccc(C(F)(F)F)c1 | i | i | i | i | 75* | 498%* | i | i | 96*
COC(=O)C1=C(CSc2nc3c(cc2C#N)CN(C)CC3)OC(N)=C(C#N)C1c1ccccc1F (stereo not given) | i | i | i | i | 42* | 265%* | i | i | 57*
Cc1c(Br)c(O)c(Br)c2sc(=O)oc12 | i | / | / | i | 33* | 149%* | i | i | i
CCOc1ccc(S(=O)(=O)n2nc(C)cc2C)cc1 | i | i | i | i | i | / | / | / | /
Cc1cc(/C=C2\C(=N)N3N=C(C(C)C)SC3=NC2=O)c(C)n1-c1ccccc1 | i | i | i | i | i | / | / | / | /
CC(C)n1c(-c2ccc(N(C)C)cc2)nc2ccccc21 | i | / | / | i | 30* | 162%* | i | i | i
COc1ccc(C(=O)Nc2ccc(C(=O)N3CCCCC3C)cc2)c(OC)c1OC (stereo not given) | i | i | i | i | i | / | / | / | /
Fc1ccc(-c2cc(C(F)(F)F)nc(-n3cncn3)n2)cc1 | i | i | i | i | i | / | / | / | /
CCCCC(=O)NC(=S)Nc1cccc(C(=O)O)c1 | i | i | i | i | 32* | i | i | i | i
CCCn1c(=O)c(C(=O)NNC(=O)c2ccccc2Cl)c(O)c2ccccc21 | i | i | i | i | 97* | 308%* | i | i | 64*
Cc1ccc(-n2nnnc2CSc2nnc(-c3ccc(O)cc3)o2)cc1 | i | i | i | i | i | / | / | / | /
Cc1[nH]n(-c2ccccc2)c(=O)c1N=Nc1nccs1 | i | i | i | i | 66* | 261%* | i | i | 51*
COc1ccc(N(CC(=O)NCCSCc2ccc(C)cc2)S(=O)(=O)c2ccccc2)cc1 | i | i | i | i | i | / | / | / | /
COc1cc(-c2cc(OC)c3c(C)oc(C)c3c(=O)c2)ccc1O | i | i | i | i | 30* | 175%* | i | i | i
CC1(C)SC[C@H](C(=O)Nc2cccc(Cl)c2)N1C=O | i | i | i | i | i | / | / | / | /
OCCC1CN(Cc2nc3ccccc3[nH]2)CCN1C1CCCC1 (stereo not given) | i | i | i | i | i | / | / | / | /
CC(C)Nc1nc2nonc2nc1Nc1ccccc1 | i | i | i | i | 29* | 175%* | i | i | i
O=C(NCCC(=O)N1CCCCCCC1)c1ccc(Cl)cc1 | i | i | i | i | i | / | / | / | /
O=C(CCN1CCC(c2ccccc2)C1)c1ccc2c(c1)OCCO2 (stereo not given) | i | i | i | i | 36* | i | i | i | i
COc1ccccc1NC(=O)CCc1nnc2ccc(N3CCN(C)CC3)nn12 | i | i | i | i | i | / | / | / | /
COc1ccc(-c2csc(/C(C#N)=C\c3ccc(OC)c([N+](=O)[O-])c3)n2)cc1 | i | i | i | i | i | / | / | / | /
CCOC(=O)C1=C(CN2CCC(C)CC2)NC(=O)NC1c1ccc(Cl)cc1 (stereo not given) | i | i | i | i | 39* | 195%* | i | i | i
Cc1cc(C)nc(N/N=C/c2cc(C)n(CC(F)(F)F)c2C)n1 | i | i | i | i | i | / | / | / | /
O=C(O)c1cccnc1SCC(=O)N1CCCc2ccccc21 | i | i | i | i | 36* | i | i | i | i
COc1ccc(/C=C/C(=O)NC(=S)NNC(=O)Cc2cccs2)cc1OC | i | i | i | i | i | / | / | / | /
SMILES | MrgX1 antagonist | RGS4 pot | RGS4 block | MrgX1 allo act | MrgX1 ag | MrgX1 ag confirm | HEK293 Ca flux | HEK293 Ca counter | HEK293 Ca cntr2
Cc1cc(/C=C2\NC(=S)N(C)C2=O)ccc1N1CCCC1 | i | i | i | i | 91* | i | 0.3* | i | 203*
CCCNC(=O)COc1coc(CN2CCN(c3ccccc3OC)CC2)cc1=O | i | i | i | i | i | / | / | / | /
S=c1[nH]nc(COc2ccccc2)n1Cc1ccccc1 | i | i | i | i | i | / | / | / | /
Cc1cc2ncn(C(=O)c3c(-c4ccccc4)noc3C)c2cc1C | i | i | i | i | i | / | / | / | /
CCc1ccc(CNc2ccc3c(c2)ncn3CC)cc1 | i | i | i | i | 30* | 166%* | i | i | i
CCN(c1nc(N)c(C(=O)N=C(N)N)nc1Cl)C(C)C | i | i | i | i | 36* | 233%* | i | i | i
Cc1cccc(C(=O)NC(=S)NNC(=O)c2ccccc2Cl)c1 | i | i | i | i | 105* | 776%* | i | i | 149*
O=S(=O)(NCCN1CCCC1)c1ccc(Br)cc1 | i | i | i | i | i | / | / | / | /
Cc1ccc(Cl)cc1NC(=O)CC(O)(C(F)(F)F)C(F)(F)F | i | i | i | i | 29* | 196%* | i | i | 47*
Cc1ccc(S(=O)(=O)C(C#N)c2nc3ccccc3nc2N2CCCC2)cc1 (stereo not given) | i | i | i | i | 30* | i | i | i | 52*
CCCc1cc(=O)n2[nH]c(C)c(-c3ccc(OC)cc3)c2n1 | i | i | i | i | i | / | / | / | /
O=C(COC(=O)c1cc(=O)[nH]c2ccccc12)NC(=O)c1ccccc1 | i | i | i | i | i | / | / | / | /
COCCNC(=O)CSc1nc2nn(-c3ccccc3)c(=O)c-2c2n1CCCCC2 | i | i | i | i | i | / | / | / | /
CCOC(=O)Cc1csc(NC(=S)NC(=O)c2ccc([N+](=O)[O-])cc2)n1 | i | i | i | i | i | / | / | / | /
CCOC(=O)c1ccc(N2C(=O)C3C(C2=O)C(C(=O)c2ccc(Cl)cc2)N2CCCC32)cc1 (stereo not given) | i | i | i | i | 43* | i | i | i | 52*
CC1CCN(S(=O)(=O)CCNC(=O)c2ccc(F)cc2)CC1 | i | i | i | i | i | / | / | / | /
Cc1cc(C)n(C(=O)c2cc([N+](=O)[O-])cc([N+](=O)[O-])c2)n1 | i | i | i | i | i | / | / | / | /
O=C(NN1C(=O)/C(=C/c2ccc(O)cc2)SC1=S)c1cccc(O)c1 | i | i | i | i | i | / | / | / | /
COC(=O)c1[nH]c2ccc(C)cc2c1NC(=O)CN1CCN(c2ccccc2)CC1 | i | i | i | i | i | / | / | / | /
